Activity and IC50 data for one molecule are collected here from ChEMBL document CHEMBL1649306, “Arylimidamide DB766, a potential chemotherapeutic candidate for Chagas' disease treatment” (Antimicrob Agents Chemother, 2010).

Calls of active or inactive are those of the source. The calls are words filed in the database; no cut-off is given here.

The test system of data set [1] is Trypanosoma cruzi. Briefly: Antitrypanosomal activity against Trypanosoma cruzi Columbian bloodstream forms infected in C3H mouse assessed as decrease in parasite load at 50 mg/kg/day, ip p administered 5 days postinfection for 10 consecutive days measured after 120 days. Type of data set: functional, organism-based.
Data set [2] deals with Trypanosoma cruzi. The data set can be described thus: Antitrypanosomal activity against Trypanosoma cruzi Columbian bloodstream forms infected in C3H mouse assessed as reduction in parasite-induced weight loss at 25 mg/kg/day, ip administered 5 days postinfection for 10 consecutive days measured after 120 days. Type of data set: functional, organism-based. Put shortly: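 Body weight of infected, treated mice followed from 0 to 120 dpi.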

For data set [3], the system named is Trypanosoma cruzi. Briefly: Antitrypanosomal activity against bloodstream forms of Trypanosoma cruzi Y infected in Swiss mouse cardiomyocytes assessed as parasite mitochondrial swelling at 10 ug/ml after 24 hrs by transmission electron microscopy. Type of data set: functional, organism-based. Put shortly: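 Y-strain bloodstream trypomastigotes treated 2 to 24 h at 37°C. Fixed 60 min at 4°C in 2.5% glutaraldehyde in 0.1 M cacodylate, pH 7.2. Postfixed 1 h at 4°C in 1% OsO4 with 0.8% potassium ferricyanide. Acetone-dehydrated, Epon-embedded, sections stained with uranyl acetate and lead citrate, ultrastructure examined by TEM.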

Data set [4] deals with Trypanosoma cruzi. The data set can be described thus: Antitrypanosomal activity against bloodstream forms of Trypanosoma cruzi Columbian after 24 hrs by light microscopy in presence of 50% mouse blood. In kind it is functional, organism-based. The method, boiled down: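 Bloodstream trypomastigotes kept at 4°C for 24 h in freshly isolated 50% mouse blood with serial dilutions (up to 32 μM). Motile live parasites counted in a Neubauer chamber by light microscopy; IC50 calculated as concentration reducing parasite number by 50%.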

The test system of data set [5] is Trypanosoma cruzi. Briefly: Antitrypanosomal activity against Trypanosoma cruzi Y bloodstream forms infected in Swiss-Webster mouse assessed as decrease in parasite load at 50 mg/kg/day, ip administered 5 days postinfection for 10 consecutive days measured after 8 days. Also on record: scale not given: the % may be the effect or the level left. The following applies: route intraperitoneal. In kind it is functional. The method, boiled down:
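Eight-week-old male Swiss mice infected i.p. with 10^4 Y-strain bloodstream trypomastigotes; parasitemia-positive mice only (n ≥ 6). Dosing i.p. (0.2 ml) daily for 10 consecutive days from parasitemia onset (5 dpi). Parasitemia at the 8 dpi peak counted by Pizzi-Brener method; reduction relative to infected untreated group.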

The subject of data set [6] is Mus musculus. Briefly: Toxicity in […](H-2k) mouse assessed as effect on GPT level at 100 mg/kg/day, […]. The following applies: in vivo. Type of data set: organism-based.

`CC(C)Oc1cc(NC(=N)c2ccccn2)ccc1-c1ccc(-c2ccc(NC(=N)c3ccccn3)cc2OC(C)C)o1`: the result in data set [1] and in data set [3] was Active. Also, the result in data set [2] was inactive. Also, the IC50 in data set [4] turned out to be 1000 nM. For the same molecule, the values for the Activity in data set [5] and in data set [6] were 98% and “Non-toxic”, respectively.
